Experimental data: ChEMBL document CHEMBL2346611, “Preliminary structure-activity relationships and biological evaluation of novel antitubercular indolecarboxamide derivatives against drug-susceptible and drug-resistant Mycobacterium tuberculosis strains” (J Med Chem, 2013)
In brackets after ≈: the same amount, converted by molar mass.

Experiments:
Type in all cases: functional
[1] = system: Mycobacterium tuberculosis; assay: Antitubercular activity against extensively drug resistant Mycobacterium tuberculosis TF274 by microplate Alamar Blue assay
Summary of the method: (§1)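 Mycobacterium tuberculosis strains were used: H37Rv, and clinical strains from KwaZulu-Natal (MDR KZN494 and V2475; XDR TF274 and R506). Growth was read by microplate Alamar Blue assay. MIC is the lowest drug concentration giving at least a 90% reduction of the bacterial growth signal. Values are the average of three individual measurements.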

[2] = system: Mycobacterium tuberculosis; assay: Antitubercular activity against extensively drug resistant Mycobacterium tuberculosis V2475 by microplate Alamar Blue assay
[3] = system: Mycobacterium tuberculosis; assay: Antitubercular activity against extensively drug resistant Mycobacterium tuberculosis R506 by microplate Alamar Blue assay; summary of the method: as §1
[4] = system: Mycobacterium tuberculosis; assay: Antitubercular activity against multi drug resistant Mycobacterium tuberculosis KZN494 by microplate Alamar Blue assay; summary of the method: as §1

SMILES | MIC90 [1] | MIC90 [2] | MIC90 [3] | MIC90 [4]
Cc1cc(C)c2cc(C(=O)NC3CCCCC3)[nH]c2c1 | 0.46 µM (≈ 0.124 µg/mL) | 0.93 µM (≈ 0.251 µg/mL) | 0.46 µM (≈ 0.124 µg/mL) | 3.7 µM (≈ 1 µg/mL)
Cc1cc(C)c2cc(C(=O)NC3CCCCCCC3)[nH]c2c1 | 0.026 µM (≈ 0.00776 µg/mL) | – | 0.0067 µM (≈ 0.002 µg/mL) | –
Cc1cc(C)c2cc(C(=O)NC3CCCCCC3)[nH]c2c1 | 0.055 µM (≈ 0.0156 µg/mL) | 0.11 µM (≈ 0.0313 µg/mL) | 0.055 µM (≈ 0.0156 µg/mL) | 0.11 µM (≈ 0.0313 µg/mL)
